Results from ChEMBL document CHEMBL1145149, “Functionalized pyrrolidines inhibit alpha-mannosidase activity and growth of human glioblastoma and melanoma cells” (J Med Chem, 2005).

Legend:
[1] = Growth inhibition of glioblastoma cells (LNZ 308) by the compound (100 uM) upon incubation for 72 hours using MTT assay; assay type: functional, Homo sapiens
How it was run: (§1)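 Human glioblastoma cells were kept in DMEM with 4.5 g/L glucose, 5% FCS and antibiotics, then plated for 24-72 h. They were exposed in fresh complete medium for 24, 48 or 72 h to 0, 100, 200 or 300 µM compound, with stocks in methanol/PBS 1:20. MTT at 0.2 mg/mL was present for the final 2 h. Formazan was dissolved in 0.1 N HCl/2-propanol and read at 540 nm. Readings were expressed relative to untreated cells. Triplicate wells.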

[2] = Growth inhibition of glioblastoma cells (LN18) by the compound (200 uM) upon incubation for 72 hours using MTT assay; assay type: functional, Homo sapiens; design: unit not given here; how it was run: as §1
[3] = Growth inhibition of glioblastoma cells (LNZ 308) by the compound (100 uM) upon incubation for 24 hours using MTT assay; assay type: functional, Homo sapiens; how it was run: as §1
[4] = Growth inhibition of glioblastoma cells (LN18) by the compound (200 uM) upon incubation for 24 hours using MTT assay; assay type: functional, Homo sapiens; design: unit: %; how it was run: as §1
[5] = Growth inhibition of glioblastoma cells (LN18) by the compound (300 uM) upon incubation for 24 hours using MTT assay; assay type: functional, Homo sapiens; design: unit not given here; how it was run: as §1
[6] = Growth inhibition of glioblastoma cells (LN18) by the compound (300 uM) upon incubation for 48 hours using MTT assay; assay type: functional, Homo sapiens; design: unit: %; how it was run: as §1
[7] = Growth inhibition of glioblastoma cells (LNZ 308) by the compound (100 uM) upon incubation for 48 hours using MTT assay; assay type: functional, Homo sapiens; how it was run: as §1
[8] = Growth inhibition of glioblastoma cells (LN18) by the compound (300 uM) upon incubation for 72 hours using MTT assay; assay type: functional, Homo sapiens; design: unit not given here; how it was run: as §1
[9] = Growth inhibition of glioblastoma cells (LNZ 308) by the compound (200 uM) upon incubation for 72 hours using MTT assay; assay type: functional, Homo sapiens; how it was run: as §1
[10] = Growth inhibition of glioblastoma cells (LNZ 308) by the compound (300 uM) upon incubation for 72 hours using MTT assay; assay type: functional, Homo sapiens; how it was run: as §1
[11] = Growth inhibition of glioblastoma cells (LNZ 308) by the compound (200 uM) upon incubation for 24 hours using MTT assay; assay type: functional, Homo sapiens; how it was run: as §1
[12] = Growth inhibition of glioblastoma cells (LNZ 308) by the compound (200 uM) upon incubation for 48 hours using MTT assay; assay type: functional, Homo sapiens; how it was run: as §1
[13] = Growth inhibition of glioblastoma cells (LN18) by the compound (200 uM) upon incubation for 48 hours using MTT assay; assay type: functional, Homo sapiens; design: unit not given here; how it was run: as §1
[14] = Growth inhibition of glioblastoma cells (LNZ 308) by the compound (300 uM) upon incubation for 24 hours using MTT assay; assay type: functional, Homo sapiens; how it was run: as §1
[15] = Growth inhibition of glioblastoma cells (LN18) by the compound (100 uM) upon incubation for 24 hours using MTT assay; assay type: functional, Homo sapiens; how it was run: as §1
[16] = Growth inhibition of glioblastoma cells (LNZ 308) by the compound (300 uM) upon incubation for 48 hours using MTT assay; assay type: functional, Homo sapiens; how it was run: as §1
[17] = Growth inhibition of glioblastoma cells (LN18) by the compound (100 uM) upon incubation for 48 hours using MTT assay; assay type: functional, Homo sapiens; design: unit: %; how it was run: as §1
[18] = Growth inhibition of glioblastoma cells (LN18) by the compound (100 uM) upon incubation for 72 hours using MTT assay; assay type: functional, Homo sapiens; design: unit: %; how it was run: as §1
[19] = Growth inhibition of glioblastoma cells (LNZ 308 cell) by the compound (200 uM) upon incubation for 24 hours using MTT assay; assay type: functional, Homo sapiens; design: unit: %; how it was run: as §1
[20] = Growth inhibition of glioblastoma cells (LNZ 308 cell) by the compound (300 uM) upon incubation for 48 hours using MTT assay; assay type: functional, Homo sapiens; design: unit: %; how it was run: as §1
[21] = Growth inhibition of glioblastoma cells (LNZ 308 cell) by the compound (100 uM) upon incubation for 24 hours using MTT assay; assay type: functional, Homo sapiens; design: unit not given here; how it was run: as §1
[22] = Growth inhibition of glioblastoma cells (LNZ 308 cell) by the compound (100 uM) upon incubation for 72 hours using MTT assay; assay type: functional, Homo sapiens; design: unit not given here; how it was run: as §1
[23] = Growth inhibition of glioblastoma cells (LNZ 308 cell) by the compound (300 uM) upon incubation for 72 hours using MTT assay; assay type: functional, Homo sapiens; design: unit: %; how it was run: as §1
[24] = Growth inhibition of glioblastoma cells (LNZ 308 cell) by the compound (200 uM) upon incubation for 48 hours using MTT assay; assay type: functional, Homo sapiens; design: unit: %; how it was run: as §1
[25] = Growth inhibition of glioblastoma cells (LNZ 308 cell) by the compound (200 uM) upon incubation for 72 hours using MTT assay; assay type: functional, Homo sapiens; design: unit: %; how it was run: as §1
[26] = Growth inhibition of glioblastoma cells (LNZ 308 cell) by the compound (100 uM) upon incubation for 48 hours using MTT assay; assay type: functional, Homo sapiens; design: unit not given here; how it was run: as §1
[27] = Growth inhibition of glioblastoma cells (LNZ 308 cell) by the compound (300 uM) upon incubation for 24 hours using MTT assay; assay type: functional, Homo sapiens; design: unit not given here; how it was run: as §1
[28] = Growth inhibition of glioblastoma cells (LN18) by the compound (300 uM) upon incubation for 48 hr using MTT assay; assay type: functional, Homo sapiens; how it was run: as §1
[29] = Growth inhibition of glioblastoma cells (LN18) by the compound (200 uM) upon incubation for 24 hr using MTT assay; assay type: functional, Homo sapiens; how it was run: as §1
[30] = Growth inhibition of glioblastoma cells (LN18) by the compound (300 uM) upon incubation for 72 hr using MTT assay; assay type: functional, Homo sapiens; how it was run: as §1
[31] = Growth inhibition of glioblastoma cells (LN18) by the compound (300 uM) after 24 hr using MTT assay; assay type: functional, Homo sapiens; how it was run: as §1
[32] = molecular target: T1, Alpha-mannosidase (Glycine max) (UniProt Q9SEH8); conditions: Prunus dulcis; 1 mM
T1 sequence (whole entry): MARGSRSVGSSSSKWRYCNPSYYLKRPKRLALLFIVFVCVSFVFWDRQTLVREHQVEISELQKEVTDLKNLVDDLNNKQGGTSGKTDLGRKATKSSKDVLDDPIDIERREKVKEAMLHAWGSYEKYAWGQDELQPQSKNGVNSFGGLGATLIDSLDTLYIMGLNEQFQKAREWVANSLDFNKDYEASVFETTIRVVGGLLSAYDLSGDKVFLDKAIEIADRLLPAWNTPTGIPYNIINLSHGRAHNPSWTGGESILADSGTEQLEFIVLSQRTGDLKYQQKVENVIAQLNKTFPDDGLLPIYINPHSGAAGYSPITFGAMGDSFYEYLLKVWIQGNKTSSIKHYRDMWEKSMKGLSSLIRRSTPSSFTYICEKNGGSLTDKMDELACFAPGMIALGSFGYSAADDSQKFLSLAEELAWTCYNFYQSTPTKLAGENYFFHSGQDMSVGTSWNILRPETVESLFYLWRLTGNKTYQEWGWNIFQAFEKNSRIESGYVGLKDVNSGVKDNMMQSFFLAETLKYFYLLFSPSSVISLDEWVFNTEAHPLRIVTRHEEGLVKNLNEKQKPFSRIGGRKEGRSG

Row | SMILES | Growth inhibition [2] | Growth inhibition [4] | Growth inhibition [5] | Growth inhibition [6] | Growth inhibition [8] | Growth inhibition [11] | Growth inhibition [13] | Growth inhibition [15] | Growth inhibition [17] | Growth inhibition [18] | Growth inhibition [19] | Growth inhibition [20] | Growth inhibition [21] | Growth inhibition [22] | Growth inhibition [23] | Growth inhibition [24] | Growth inhibition [25] | Growth inhibition [26] | Growth inhibition [27] | other results
1 | OC[C@H](NC[C@H]1NC[C@H](O)[C@@H]1O)c1ccccc1 | 12 | 19 | 22 | 23 | 22 | 8 | 26 | 13 | 16 | 15 |  |  |  |  |  |  |  |  |  | Growth inhibition [1]: 5; Growth inhibition [3]: 0; Growth inhibition [7]: 19; Growth inhibition [9]: 13; Growth inhibition [10]: 22; Growth inhibition [12]: 19; Growth inhibition [14]: 26; Growth inhibition [16]: 25
2 | O[C@H]1[C@@H](O)CN[C@@H]1CN[C@@H](COCc1cccc(F)c1)c1ccccc1 | 41 | 19 | 27 | 39 | 76 | 14 | 14 |  | 6 | 12 | 14 | 56 | 2 | 6 | 53 | 29 | 27 | 6 | 34 | 
3 | O=C(OCC(NC[C@H]1NC[C@H](O)[C@@H]1O)c1ccccc1)c1ccc(F)cc1 (some centres not stated) | 14 | 22 | 20 | 24 | 31 | 16 | 16 |  | 5 | 4 | 16 | 17 | 4 | 8 | 32 | 18 | 24 | 10 | 21 | 
4 | O=C(OCC(NC[C@H]1NC[C@H](O)[C@@H]1O)c1ccccc1)c1cccc(Br)c1 (some centres not stated) | 24 |  |  |  |  | 5 | 25 |  | 21 | 18 | 5 | 31 | 5 | 13 | 34 | 23 | 23 | 17 | 17 | Growth inhibition [28]: 29; Growth inhibition [29]: 10; Growth inhibition [30]: 36; Growth inhibition [31]: 16
5 | O=C(OCC(NC[C@H]1NC[C@H](O)[C@@H]1O)c1ccccc1)c1ccccc1F (some centres not stated) | 14 | 17 | 26 | 8 | 15 |  | 10 |  | 7 | 3 | 18 | 18 | 0 | 0 | 26 | 15 | 17 | 6 | 23 | 
6 | OC[C@@H](NC[C@H]1NC[C@H](O)[C@@H]1O)c1ccccc1 |  | 17 | 7 |  |  | 4 |  | 0 |  |  |  |  |  |  |  |  |  |  |  | Growth inhibition [3]: 0; Growth inhibition [14]: 28; inhibition [32]: 55%
7 | O=C(NCC(NC[C@H]1NC[C@H](O)[C@@H]1O)c1ccccc1)c1cccc(Br)c1 (some centres not stated) | 61 | 30 | 52 | 50 | 65 | 20 | 46 |  | 20 | 43 | 20 | 42 | 2 | 43 | 59 | 40 | 52 | 19 | 50 | 
8 | O=C(OCC(NC[C@H]1NC[C@H](O)[C@@H]1O)c1ccccc1)c1ccc(Br)cc1 (some centres not stated) | 68 | 67 | 92 | 95 | 97 |  | 48 | 5 | 17 | 31 | 60 | 78 | 11 | 24 | 96 | 33 | 56 | 15 | 87 | 
